Assay results gathered from unrelated publications.
Each line is one published result; the experiments were not run side by side.
Effect on: cell growth or viability

With `O=[N+]([O-])c1ccc(O)c(C=NNc2ccc(Cl)cc2)c1` the IC50 was 11.4 µM (HEK-293T; MTT; 24 h).
`O=C(Nc1ccc(Cl)cc1)Nc1cccc(-c2cn(Cc3ccc(Cl)cc3)nn2)c1` has an IC50 of 13 µM (Huh-7; CCK-8; 72 h).
`Cc1nnc(-c2nn(Cc3ccc(Cl)cc3Cl)c3ccccc23)o1` has an IC50 of 41.5 µM (HepG2; 48 h).
`COc1ccc(NC(=O)Nc2cccc(-c3cn(Cc4cccc(Cl)c4)nn3)c2)cc1` gave an IC50 of 13.5 µM (Huh-7; CCK-8; 72 h).
`COC(=O)c1ccc2c(c1)NC(=O)/C2=C(\Nc1ccc(N(C)C(=O)CN2CCN(C)CC2)cc1)c1ccccc1` has an IC50 of 0.8 µM (HEK-293T; MTT; 24 h).
The IC50 of `COc1ccc(NC(=O)Nc2ccc(-c3cn(Cc4ccc(Cl)cc4)nn3)cc2)cc1` is reported as > 50 µM (Huh-7; CCK-8; 72 h).
With `COc1cccc2c1C(=O)c1c(O)c3c(c(O)c1C2=O)C[C@@](O)(C(=O)CO)C[C@@H]3O[C@H]1C[C@H](N)[C@H](O)[C@H](C)O1` the IC50 was 0.0117 µM (Ramos; 96 h).
`COc1cccc2c1C(=O)c1c(O)c3c(c(O)c1C2=O)C[C@@](O)(C(=O)CO)C[C@@H]3O[C@H]1C[C@H](N)[C@H](O)[C@H](C)O1` gave an IC50 of 0.6 µM (Huh-7; ATP luminescence; 72 h).
For `COc1ccc(NC(=O)NCc2cn(Cc3ccc(Br)cc3)nn2)cc1`, the IC50 was > 50 µM (Huh-7; CCK-8; 72 h).
The IC50 of `COc1cccc2c1C(=O)c1c(O)c3c(c(O)c1C2=O)C[C@@](O)(C(=O)CO)C[C@@H]3O[C@H]1C[C@H](N)[C@H](O)[C@H](C)O1` is reported as 1.39 µM (HEK-293T; MTT; 24 h).
For `CNC(=O)c1cc(Oc2ccc(NC(=O)Nc3ccc(Cl)c(C(F)(F)F)c3)cc2)ccn1`, the IC50 was 8.78 µM (THLE3; imaging; 72 h).
With `O=[N+]([O-])c1cc(I)c(O)c(C=NNc2ccc(Cl)cc2)c1` the IC50 was 12.3 µM (HEK-293T; MTT; 24 h).
`COc1ccc(NC(=O)Nc2cccc(-c3cn(Cc4ccccc4C)nn3)c2)cc1` gave an IC50 of 10.8 µM (Huh-7; CCK-8; 72 h).
For `CN1CCN(c2ccc(Nc3c4ccccc4nc4ccccc34)cc2)CC1`, the IC50 was 8.63 µM (THLE3; imaging; 72 h).
With `O=[N+]([O-])c1cc(Br)c(O)c(C=NNc2ccccc2)c1` the IC50 was 23 µM (HEK-293T; MTT; 24 h).
